Assay [1] addresses T1, Pancreatic triacylglycerol lipase (Sus scrofa) (UniProt P00591).
T1 sequence (whole entry): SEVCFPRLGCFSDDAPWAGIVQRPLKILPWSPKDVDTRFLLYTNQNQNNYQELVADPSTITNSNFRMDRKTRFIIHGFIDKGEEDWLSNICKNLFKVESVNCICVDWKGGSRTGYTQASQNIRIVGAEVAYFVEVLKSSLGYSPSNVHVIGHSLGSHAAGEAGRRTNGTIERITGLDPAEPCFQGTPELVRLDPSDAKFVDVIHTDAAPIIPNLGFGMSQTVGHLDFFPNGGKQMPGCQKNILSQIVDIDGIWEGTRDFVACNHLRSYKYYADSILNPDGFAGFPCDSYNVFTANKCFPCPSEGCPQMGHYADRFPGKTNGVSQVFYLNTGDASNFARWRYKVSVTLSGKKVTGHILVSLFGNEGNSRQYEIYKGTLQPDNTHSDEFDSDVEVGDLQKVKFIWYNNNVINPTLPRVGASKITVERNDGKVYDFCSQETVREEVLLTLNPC
As to conditions: dose 4.9 mg/ml, time 30-90 min.

Assay [2] has as its target T1, Pancreatic triacylglycerol lipase (Sus scrofa). The note with it: dose 4.9 mg/ml, time 30-90 min. This is another data set of the same source.
The target in assay [3] is T2, Gastric triacylglycerol lipase (Canis lupus familiaris) (UniProt P80035).
T2 sequence (whole entry): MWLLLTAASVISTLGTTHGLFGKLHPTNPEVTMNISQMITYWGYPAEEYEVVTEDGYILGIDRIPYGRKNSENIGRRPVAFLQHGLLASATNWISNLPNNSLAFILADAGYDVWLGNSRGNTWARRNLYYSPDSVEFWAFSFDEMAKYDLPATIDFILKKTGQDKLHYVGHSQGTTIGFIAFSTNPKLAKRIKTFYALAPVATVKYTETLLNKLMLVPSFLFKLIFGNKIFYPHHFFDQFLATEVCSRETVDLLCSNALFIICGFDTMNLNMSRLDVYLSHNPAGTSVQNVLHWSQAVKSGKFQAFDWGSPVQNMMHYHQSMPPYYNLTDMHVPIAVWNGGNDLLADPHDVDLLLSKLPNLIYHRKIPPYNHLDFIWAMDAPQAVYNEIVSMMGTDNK
Put plainly: Inhibition of recombinant dog gastric lipase assessed as lipolysis level at 4.9 mg/ml under gastric phase at pH 5.5 using solid test meal measured up to 30 mins (reference value: 13 +/- 1.2 %). Details: scale not given: the % may be the effect or the level left. The note with it: time min <=30. Summed up:
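In vitro two-phase digestion at 37 °C, 1,000 rpm: 15 mL liquid or solid test meal (506 mg TAG) was premixed with 7.262 µmol inhibitor in DMSO (DMSO-only control). Gastric phase: DGL 17 µg/mL final, pH 5.5. Duodenal phase from 30 min: pancreatic extract plus bovine bile added (PPL 250 µg/mL, bile salts 4.0 mM), pH 6.25. Lipids in samples were quantified by TLC-FID; LL% is (MAG+FFA) relative to 3×initial TAG; n = 3.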

For assay [4], the target named is T2, Gastric triacylglycerol lipase (Canis lupus familiaris). The experiment in a line: Inhibition of recombinant dog gastric lipase at 4.1 mg/ml under gastric phase at pH 5.5 using liquid test meal measured up to 30 mins relative to control. As to conditions: time min <=30. The procedure, abridged:
(§1)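 Gastric phase: 15 mL liquid or solid test meal (506 mg TAG) premixed with 734 µL of 4.1 mg/mL DMSO stock (2.94 mg, 7.262 µmol), then DGL to 17 µg/mL final, pH 5.5, 37 °C, stirred. Samples at 1, 15, 29 min; residual DGL activity by pH-stat; lipolysis level from TLC-FID of lipid extracts. DMSO-only controls; n = 3.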

Assay [5] has as its target T1, Pancreatic triacylglycerol lipase (Sus scrofa). Put plainly: Inhibition of porcine pancreatic lipase assessed as residual activity at 4.1 mg/ml under duodenal phase at pH 6.5 using liquid test meal measured after 30 to 90 mins relative to control. The note with it: time 30-90 min.
The target of assay [6] is T2, Gastric triacylglycerol lipase (Canis lupus familiaris). Put plainly: Inhibition of recombinant dog gastric lipase preincubated for 30 mins at 25 degreeC.
For assay [7] the target is unchanged. The experiment in a line: Inhibition of recombinant dog gastric lipase at 4.1 mg/ml under gastric phase at pH 5.5 using solid test meal measured up to 30 mins relative to control. As to conditions: time min <=30. The procedure, abridged:
as §1

The target is the same in assay [8]. Put plainly: Inhibition of recombinant dog gastric lipase assessed as residual activity at 4.1 mg/ml under gastric phase at pH 5.5 using liquid test meal measured up to 30 mins relative to control. The note with it: time min <=30. The procedure, abridged: as §1
The target of assay [9] is T3, Pancreatic lipase-related protein 2 (Cavia porcellus) (UniProt P81139).
T3 sequence (whole entry): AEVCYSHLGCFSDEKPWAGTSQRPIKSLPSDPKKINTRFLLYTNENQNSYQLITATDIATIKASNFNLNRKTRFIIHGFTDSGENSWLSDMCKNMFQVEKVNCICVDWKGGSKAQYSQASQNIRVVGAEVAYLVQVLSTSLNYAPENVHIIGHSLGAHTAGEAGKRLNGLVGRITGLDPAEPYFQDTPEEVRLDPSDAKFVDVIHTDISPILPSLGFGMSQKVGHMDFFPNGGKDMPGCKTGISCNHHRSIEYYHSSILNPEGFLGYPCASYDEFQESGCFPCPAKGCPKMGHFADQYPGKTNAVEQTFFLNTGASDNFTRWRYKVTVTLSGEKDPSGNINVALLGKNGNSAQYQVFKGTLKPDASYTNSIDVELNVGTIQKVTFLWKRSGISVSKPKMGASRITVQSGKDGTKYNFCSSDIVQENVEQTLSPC
Put plainly: Inhibition of recombinant guinea pig PL-RP2 expressed in Aspergillus oryzae at 20:1 molar excess compound concentration preincubated for 30 mins at 25 degreeC relative to control.

The target in assay [10] is T1, Pancreatic triacylglycerol lipase (Sus scrofa). The experiment in a line: Inhibition of porcine pancreatic lipase assessed as residual activity at 4.1 mg/ml under duodenal phase at pH 6.5 using solid test meal measured after 30 to 90 mins relative to control. The note with it: time 30-90 min.
The target in assay [11] is T2, Gastric triacylglycerol lipase (Canis lupus familiaris). The experiment in a line: Inhibition of recombinant dog gastric lipase at 4:1 molar excess compound concentration preincubated for 30 mins at 25 degreeC relative to control.
Assay [12] has the same target. The experiment in a line: Inhibition of recombinant dog gastric lipase assessed as lipolysis level at 4.1 mg/ml under gastric phase at pH 5.5 using liquid test meal measured up to 30 mins (reference value: 22.3 +/- 1.4 %). Further details: scale not given: the % may be the effect or the level left. The note with it: time min <=30. Summed up: as §1
Assay [13] has the same target. The experiment in a line: Inhibition of recombinant dog gastric lipase at 20:1 molar excess compound concentration preincubated for 30 mins at 25 degreeC relative to control.
Assay [14] concerns the target T1, Pancreatic triacylglycerol lipase (Sus scrofa). The experiment in a line: Inhibition of porcine pancreatic lipase assessed as lipolysis level at 4.1 mg/ml under duodenal phase at pH 6.5 using solid test meal measured at 90 mins (reference value: 45.4 +/- 1.4 %). Further details: scale not given: the % may be the effect or the level left.
Assay [15] has the same target. The experiment in a line: Inhibition of porcine pancreatic lipase assessed as lipolysis level at 4.1 mg/ml under duodenal phase at pH 6.5 using solid test meal measured at 45 mins (reference value: 24.7 +/- 0.87 %). Further details: scale not given: the % may be the effect or the level left.
Assay [16] addresses T3, Pancreatic lipase-related protein 2 (Cavia porcellus). The experiment in a line: Inhibition of recombinant guinea pig PL-RP2 expressed in Aspergillus oryzae at 4:1 molar excess compound concentration preincubated for 30 mins at 25 degreeC relative to control.
The target in assay [17] is T1, Pancreatic triacylglycerol lipase (Sus scrofa). The experiment in a line: Inhibition of porcine pancreatic lipase assessed as lipolysis level at 4.1 mg/ml under duodenal phase at pH 6.5 using liquid test meal measured at 90 mins (reference value: 63.6 +/- 2.6 %). Details: scale not given: the % may be the effect or the level left.

Molecules are shown by their SMILES.

These results are taken from ChEMBL document CHEMBL4715754, “Slowing down fat digestion and absorption by an oxadiazolone inhibitor targeting selectively gastric lipolysis” (2016).

Regarding `CCCCCCCCCCC[C@@H](C[C@@H]1OC(=O)[C@H]1CCCCCC)OC(=O)[C@@H](CC(C)C)NC=O`, the inhibition in assay [1] was found to be 85.2%; in [2], 100%. For the same compound, the Activity in [3] was found to be 2.1%.

On to `O=c1oc(OCCOCc2ccccc2)nn1-c1cccc(Oc2ccccc2)c1`, for which the inhibition in assay [4] is 100%; in assay [7], 97.2%; in assay [9] it was 62.1%; in assay [11], 87.6%; in [13] it was 91.5%; in assay [16] it was 60.6%. For the same compound, the Activity in assay [5] came to 94.4%; in [8], 0%; in assay [10], 94.9%; in assay [12], 4.5%; in assay [14] it was 33.7%; in [15], 20.6%. Moreover, the Activity in [17] turned out to be 55.3%. Moreover, the XI50 in assay [6] is 0.5 molar excess.

Broadly, the inhibition is the percentage by which the read-out fell short of the control.
